The inhibition is the relative decrease from the control value, in per cent.

These results are taken from ChEMBL document CHEMBL1122501, “Potential antiatherosclerotic agents. 2. (Aralkylamino)- and (alkylamino) benzoic acid analogues of cetaben” (1983).

Experiment [1] has as its system Rattus norvegicus. Put plainly: In vivo triglyceride lowering activity, dosed at 0.01 % of the diet. It is filed as functional. A digest of the protocol:
(§1)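 Male CFE or CD-1 Sprague-Dawley rats, 140-150 g; 8 per control group, 4 per test group. Compound mixed into ground chow (w/w) via MeOH-CHCl3 (1:3) solution, solvent evaporated; controls got solvent-treated chow. Fed ad libitum 5 days, food intake monitored, killed fed and bled. Serum sterols and triglycerides by adapted autoanalyzer methods; mean percent of control, Student's t test.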

Experiment [2] relates to Rattus norvegicus. Description: In vivo Sterol lowering activity at dose as 0.01 % of the diet.. It is filed as functional. The procedure, abridged: as §1
The test system of experiment [3] is Rattus norvegicus. Description: In vivo Sterol lowering activity at dose as 0.03 % of the diet. It is filed as functional. A digest of the protocol: as §1
Experiment [4] has as its system Rattus norvegicus. Put plainly: In vivo Sterol lowering activity at dose as 0.10 % of the diet. Type of experiment: functional. A digest of the protocol:
as §1

Experiment [5] has as its target T1, Sterol O-acyltransferase 1 (Rattus norvegicus) (UniProt O70536).
T1 sequence (whole entry): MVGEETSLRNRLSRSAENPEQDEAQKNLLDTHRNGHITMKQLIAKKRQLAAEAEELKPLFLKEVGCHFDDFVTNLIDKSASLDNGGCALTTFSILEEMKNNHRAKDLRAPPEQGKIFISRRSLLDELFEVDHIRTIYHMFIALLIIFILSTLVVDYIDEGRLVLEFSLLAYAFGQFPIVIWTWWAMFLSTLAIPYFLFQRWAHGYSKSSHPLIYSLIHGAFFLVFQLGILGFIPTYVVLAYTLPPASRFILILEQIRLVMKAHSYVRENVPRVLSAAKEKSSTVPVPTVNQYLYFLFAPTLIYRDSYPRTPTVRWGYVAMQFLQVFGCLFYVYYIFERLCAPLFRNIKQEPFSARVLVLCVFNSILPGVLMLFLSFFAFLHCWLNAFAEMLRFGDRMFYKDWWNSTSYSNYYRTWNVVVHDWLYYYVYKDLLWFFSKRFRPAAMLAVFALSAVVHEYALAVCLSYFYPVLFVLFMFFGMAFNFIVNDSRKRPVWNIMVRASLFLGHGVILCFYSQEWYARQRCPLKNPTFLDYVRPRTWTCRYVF
Description: In vitro inhibitory activity against acyl coenzyme A:cholesterol acyltransferase (ACAT). The note with it: concentration not given here. Details: concentration or dose not given beside the values. The procedure, abridged: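 ACAT enzyme from rat adrenal homogenate in 0.2 M KH2PO4 buffer pH 7.4, 1000g 15 min 5 °C supernatant (microsomal fraction). Supernatant + BSA (50 mg/mL) + compound at final 5.2 μg/mL + buffer preincubated 10 min 37 °C; [14C]oleoyl-CoA (0.4 μCi) added, 30 min 37 °C. Lipids extracted, TLC; cholesteryl ester zone counted. Mean % inhibition vs no-compound control; Student's t test.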

The subject of experiment [6] is Rattus norvegicus. Put plainly: In vivo triglyceride lowering activity, dosed at 0.03 % of the diet. It is filed as functional. A digest of the protocol: as §1
Experiment [7] concerns Rattus norvegicus. Description: In vivo triglyceride lowering activity dosed at 0.10 % of the diet. It is filed as functional. The procedure, abridged:
as §1

The subject of experiment [8] is Rattus norvegicus. Description: In vivo Sterol lowering activity at dose as 0.05 % of the diet. Type of experiment: functional. The procedure, abridged:
as §1

For experiment [9], the system named is Rattus norvegicus. Description: In vivo Triglyceride lowering activity at dose as 0.05 % of the diet. It is filed as functional. The procedure, abridged:
as §1

The subject of experiment [10] is Rattus norvegicus. Description: In vivo Triglyceride lowering activity at dose as 0.025 % of the diet. Type of experiment: functional. A digest of the protocol:
as §1

Experiment [11] relates to Rattus norvegicus. Description: In vivo Sterol lowering activity at dose as 0.025 % of the diet. Type of experiment: functional. The procedure, abridged: as §1
For experiment [12], the system named is Rattus norvegicus. Description: In vivo triglyceride lowering activity, dosed at 0.10 % of the diet. It is filed as functional. A digest of the protocol: as §1
Experiment [13] deals with Rattus norvegicus. Description: In vivo triglyceride lowering activity dosed at 0.05 % of the diet. Type of experiment: functional. A digest of the protocol:
as §1

Experiment [14] deals with Rattus norvegicus. Description: In vivo Triglyceride lowering activity at dose as 0.025% of the diet. Type of experiment: functional. The procedure, abridged: as §1
Experiment [15] has as its system Rattus norvegicus. Description: In vivo Sterol lowering activity at dose as 0.05 % of the diet. Type of experiment: functional. A digest of the protocol:
as §1

Take `CCOC(=O)c1ccc(NCCCc2ccc(N)cc2)cc1`: the Diet with Rattus norvegicus [1] came to 113%; with Rattus norvegicus [2], 93%. For the same compound, in the experiment on Rattus norvegicus [3], the “serum sterol level, percent of control” value is 97%. Besides, in the experiment on Rattus norvegicus [4], the “serum sterol, percent of control” value was 100%. The compound further registered an inhibition in experiment [5] of 28%. Besides, the “serum triglycerides, percent of control” value in the experiment on Rattus norvegicus [6] amounted to 70%; with Rattus norvegicus [7], 79%.

For `COc1ccccc1CCCNc1ccc(C(=O)O)cc1`, the Diet is 100% in the experiment with Rattus norvegicus [8]; 87% in the experiment with Rattus norvegicus [9]; 100% with Rattus norvegicus [10]; 102% in the experiment with Rattus norvegicus [11]; 72% in the experiment with Rattus norvegicus [12]. Further, the “serum sterol, percent of control” value with Rattus norvegicus [4] turned out to be 110%. Also, in experiment [5], the inhibition was found to be 0%.

Consider `CCOC(=O)c1ccc(NCCCCCc2ccccc2)cc1`, for which the Diet is recorded as 66% with Rattus norvegicus [13], 92% in the experiment on Rattus norvegicus [11], 84% in the experiment on Rattus norvegicus [14] and 85% in the experiment on Rattus norvegicus [15]. Besides, the “serum sterol, percent of control” value with Rattus norvegicus [4] amounted to 90%. This compound also showed an inhibition in experiment [5] of 69%. Also, the “serum triglycerides, percent of control” value with Rattus norvegicus [7] was 62%.

As for `CCOC(=O)c1ccc(NCCCCc2cccs2)cc1`, the Diet in the experiment on Rattus norvegicus [8] is 97%; in the experiment on Rattus norvegicus [9], 96%; with Rattus norvegicus [11], 94%; in the experiment with Rattus norvegicus [14] it was 89%; in the experiment with Rattus norvegicus [12], 99%. Further, in the experiment with Rattus norvegicus [4], the “serum sterol, percent of control” value worked out at 90%. The compound further registered an inhibition in experiment [5] of 56%.

With `O=C(O)c1ccc(NCCCCCc2ccccc2)cc1`, the Diet in the experiment with Rattus norvegicus [9] came to 78%; with Rattus norvegicus [11], 95%; with Rattus norvegicus [14], 96%; with Rattus norvegicus [15], 84%; with Rattus norvegicus [12] it was 89%. In the experiment on Rattus norvegicus [4], the “serum sterol, percent of control” value turned out to be 108%. This compound showed an inhibition in [5] of 26%.

`CCOC(=O)c1ccc(NCc2ccc(-c3ccccc3)cc2)cc1`: the Diet with Rattus norvegicus [9] is 76%; with Rattus norvegicus [10], 74%; with Rattus norvegicus [11], 102%; in the experiment with Rattus norvegicus [15], 94%. The “serum sterol, percent of control” value in the experiment on Rattus norvegicus [4] turned out to be 94%. This compound also gave an inhibition in experiment [5] of 19%. For the same compound, the “serum triglycerides, percent of control” value in the experiment with Rattus norvegicus [7] was found to be 52%.
